Assay outcomes as filed in PubChem BioAssay.
PAFAH1B2 FP inh: PAFAH1B2 (human) inhibition | recombinant PAFAH1B2, FP-rhodamine activity probe, fluorescence polarization | inhibition, % at 3.39 µM | 340,000 compounds, 1.2% hits | AID 492953;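 active = inhibition above the mean of all tested compounds plus 3 SD, cut at about 24% in these data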;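 note: 0% = enzyme with DMSO and 100% = wells lacking PAFAH1B2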
Target sequence (P68402 whole entry, looked up): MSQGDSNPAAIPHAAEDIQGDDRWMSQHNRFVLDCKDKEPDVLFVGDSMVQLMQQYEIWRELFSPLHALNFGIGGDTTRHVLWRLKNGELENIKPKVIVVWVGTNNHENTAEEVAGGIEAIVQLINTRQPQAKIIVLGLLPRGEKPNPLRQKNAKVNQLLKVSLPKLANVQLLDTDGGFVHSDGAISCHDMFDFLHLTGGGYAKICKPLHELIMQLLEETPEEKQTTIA
PAFAH2 inh: inhibitors of human PAFAH2. recombinant PAFAH2, FP-rhodamine activity probe, fluorescence polarization. inhibition, % at 3.39 µM. 340,000 compounds, 0.99% hits. AID 492956;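 active = inhibition above the mean over all tested compounds plus 3 SD, cut at about 30% in these data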;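 note: inhibitors block probe labeling of enzyme so polarization drops; 0% = enzyme with DMSO and 100% = wells lacking PAFAH2 protein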
PAFAH1B3 FP inh: inhibitors of human PAFAH1B3; recombinant PAFAH1B3, FP-rhodamine probe, fluorescence polarization; inhibition, % at 3.39 µM; 340,000 compounds, 0.28% hits; AID 492972;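 active = inhibition above the screen-wide average of all tested compounds plus 3 SD, cut at about 25% in these data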;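 note: 0% = enzyme with DMSO only and 100% = wells lacking PAFAH1B3 protein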
Target sequence (Q15102 whole entry, looked up): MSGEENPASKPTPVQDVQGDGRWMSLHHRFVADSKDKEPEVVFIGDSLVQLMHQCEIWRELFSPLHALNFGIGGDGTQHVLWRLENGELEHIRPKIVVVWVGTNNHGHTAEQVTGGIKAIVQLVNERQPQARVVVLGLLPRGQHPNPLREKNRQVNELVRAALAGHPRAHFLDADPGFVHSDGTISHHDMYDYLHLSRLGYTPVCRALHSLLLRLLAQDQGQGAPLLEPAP
Apaf-1 inh: blocks human Apaf-1 apoptosome activity; O14727; inhibition, % at 20 µM; reconstituted apoptosome caspase-3 activity, DEVD-Rh110 fluorescence; AID 489030; 330,000 compounds, 0.71% hits; active = inhibition of at least 40% at 20 µM;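 note: plate controls were DMSO wells for no effect and DEVD-CHO caspase inhibitor wells for full effect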
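Material: reconstituted apoptosome with Apaf-1, cytochrome c, caspase-9, procaspase-3, dATP / Buffer or medium: pH 7.5 Hepes buffer with CHAPS, BSA, DTT / Also added: cytochrome c with DEVD-Rh110 / Schedule: compound with Apaf-1, dATP, procaspase-3 30 min, then 50 min reaction, room temperature / Technique: rhodamine 110 fluorescence at Ex 480/Em 540 nm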
pPAFAH inh: inhibitors of human plasma PAF acetylhydrolase (pPAFAH) | Q13093 | recombinant pPAFAH, FP-rhodamine probe fluorescence polarization | inhibition, % at 3.39 µM | 330,000 compounds, 1.5% hits | AID 463082;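 active = inhibition above the mean inhibition across the screen plus 3 SD, cut at about 25% in these data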;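 note: inhibitors block binding of the rhodamine activity-based probe so polarization drops; 0% = enzyme with DMSO and 100% = wells lacking pPAFAH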
pPAFAH confirm: confirmation of human plasma PAF acetylhydrolase (pPAFAH) inhibitors; 2,300 compounds, 72% hits; recombinant pPAFAH, FP-Rh probe fluorescence polarization; inhibition, % at 3.39 µM; shares compounds with pPAFAH inh;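 active = mean inhibition of the triplicate above the hit cutoff set for the earlier primary screen, cut at about 25% in these data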;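 note: 0% = enzyme with DMSO and 100% = wells lacking pPAFAH enzyme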
* marks the source's active call; other numbers are inactive results; · = not tested or not shown. Compounds with a hit are over-represented: about 3.1% of the library has one in this group of screens.

SMILES	PAFAH1B2 FP inh	PAFAH2 inh	PAFAH1B3 FP inh	Apaf-1 inh	pPAFAH inh	pPAFAH confirm
Cc1ccc(NS(=O)(=O)c2ccc(-c3cnc(C4CC4)o3)cc2)c(C)c1	2	4	14	15	53*	46*
CCOc1ccccc1/C=N/NC(=O)c1cccc(S(=O)(=O)N(CC)CC)c1	-1	-3	1	-8	-1	·
Cc1cccc(-n2cc(-c3ccccc3)c3c(NN4CCOCC4)ncnc32)c1	0	-1	-3	17	75*	12
O=C1C(Nc2ccccc2)=C/C(=N/S(=O)(=O)c2cccs2)c2ccccc21	38*	49*	62*	·	62*	60*
Oc1c(Cl)cc(Cl)cc1/C=N/NC(=S)NC1CC2C=CC1C2 (configuration not stated)	21	68*	26*	1	36*	34*
CC(C)CN(C(=O)COC(=O)C12CC3CC(CC(Cl)(C3)C1)C2)c1c(N)n(Cc2ccccc2)c(=O)[nH]c1=O	12	-4	4	10	6	·
O=C1c2ccccc2C(=O)c2cc(S(=O)(=O)Nc3ccccc3)ccc21	6	18	11	17	37*	34*
C=CCOc1ccc(C(c2c(C(=O)O)[nH]c3ccccc23)c2c(C(=O)O)[nH]c3ccccc23)cc1	66*	55*	8	28	44*	30*
Cc1cc(-c2nnc(SCC(=O)Nc3nc(-c4ccc(Cl)cc4)cs3)o2)no1	-4	-16	-7	-15	42*	2
O=[N+]([O-])c1cc(/C=N/Nc2nc3ccccc3[nH]2)c(O)cc1O	·	·	·	·	40*	34*
N#Cc1c(SCC(=O)Nc2nncs2)sc2c(O)cc(=O)[nH]c12	14	37*	36*	3	49*	10
COc1ccc(CNc2ncnc3c2[nH]c2ccccc23)cc1	·	·	·	5	13	·
Oc1cc(Nc2ccccc2)cc2cccnc12	2	11	13	14	8	·
CNc1ccc(Br)cc(C(=O)/C=C/c2ccc(OC)cc2)c1=O	8	16	9	30	43*	13
Cc1cccc(NC(=O)CSc2nnc(-c3ccco3)c(-c3ccco3)n2)c1C	12	41*	5	24	35*	21
O=C(Sc1n[nH]c(=O)[nH]c1=O)c1ccccc1	3	-4	5	·	·	·
Cc1cc(-c2ccccc2)n(-c2ccc(C(=O)N3CCN(c4ncccn4)CC3)cc2)n1	-2	-3	8	33	36*	22
CCOC(=O)N1CCN(C(=O)c2ccccc2NC(C)=O)CC1	-2	3	4	5	0	·
COc1ccccc1NS(=O)(=O)c1ccc2c(c1)CCN2C(=O)CCC(=O)O	5	-1	0	6	-4	·
CCc1noc(C)c1C(=O)N1CC(C)SC1=Nc1ccc(Cl)cc1 (configuration not stated)	0	-3	-6	31	-3	·
CC(C)(C)c1ccc(Oc2cccc(C3CC(=O)C(C4NCCc5ccccc54)C(=O)C3n3cncn3)c2)cc1 (configuration not stated)	1	8	9	29	41*	9
CN(C)S(=O)(=O)c1ccc(Cl)c(NC(=O)C2CCN(S(=O)(=O)c3cccs3)CC2)c1	-3	6	7	-10	1	·
N=C1/C(=C/c2ccc(-c3cccc(C(=O)O)c3)o2)C(=O)N=C2SC=C(c3ccccc3)N12	26*	32*	27*	36	50*	62*
COC(=O)c1ccccc1S(=O)(=O)N1CCC(NC(=O)C(Cc2cccc(OC)c2OC)NC(C)=O)CC1 (configuration not stated)	-3	5	-2	-12	·	·
CCC(C)(C)NC(=O)C(c1ccc(C)o1)N(Cc1ccc2c(c1)OCO2)C(=O)c1snc(C(N)=O)c1N (configuration not stated)	0	2	9	6	-2	·
SMILES	PAFAH1B2 FP inh	PAFAH2 inh	PAFAH1B3 FP inh	Apaf-1 inh	pPAFAH inh	pPAFAH confirm
Cc1ccsc1C(=O)OCc1nc2ccsc2c(=O)[nH]1	1	-1	5	-14	6	·
Cc1ccc(-c2nnc(COC(=O)c3ccco3)o2)cc1	9	12	3	3	2	·
CCN(CC)CCCNC(=O)CN1N=C(c2ccc(OC)cc2)CCC1=O	6	1	7	2	0	·
O=C(c1ccccc1)c1ccc(OC(=O)N2CCOCC2)cc1	5	35*	5	-19	52*	53*
O=C(/C=C/c1cccs1)c1cc(Br)ccc1OC(=O)N1CCOCC1	3	84*	0	8	64*	61*
O=C(NCc1cccs1)c1ccc(S(=O)(=O)N2CCCCC2)cc1	4	-5	5	-5	3	·
CC(C)CN(C(=O)COC(=O)CN1C(=O)c2ccccc2C1=O)c1c(N)n(Cc2ccccc2)c(=O)[nH]c1=O	-3	-2	2	5	4	·
CC(OC(=O)Cn1[nH]c(=O)c2ccccc2c1=O)C(=O)NC1(C#N)CCCCC1 (configuration not stated)	5	-3	0	1	0	·
c1ccc(Nc2nc3ccccc3[nH]2)nc1	3	4	6	5	36*	-2
CC1(OC(=O)CCc2ccccc2)C(=O)C=C2C=C(c3ccc(C#N)cc3)N(C3CC3)C=C2C1=O (configuration not stated)	-1	2	7	31	4	·
C#CCOCCOCCOCCNc1nc(N2CCN(C(=O)CCCCCCCCCCNC(=O)[C@H](CO)n3cc(CCCSC)nn3)CC2)nc(N2CCN(C(=O)CCCCCCCCCCNC(=O)[C@@H]([C@H](C)O)n3cc(C)nn3)CC2)n1	·	·	·	32	6	·
CC(C(=O)O)N1C(=O)/C(=C/C=C/c2ccco2)SC1=S (configuration not stated)	14	50*	26*	47*	76*	46*
COc1ccc(CNC(=O)C(c2ccco2)N(C(=O)CNS(=O)(=O)c2ccccc2)c2ccccc2C)cc1 (configuration not stated)	4	3	7	23	47*	51*
CCCCNC(=O)COC(=O)c1cc(Br)ccc1Cl	4	16	6	4	3	·
CCOC(=O)N1CCN(C(=O)COC(=O)c2cccc(C)c2[N+](=O)[O-])CC1	-5	1	-5	3	-4	·
COc1ccc(Cl)cc1C(=O)Nc1ccccc1N1CCCCC1	5	-2	5	15	0	·
O=C(Cc1ccccc1)Nc1ccc(N2CCOCC2)cc1	-1	-7	-1	19	1	·
O=C(NCc1ccco1)c1cccc2c1C(=O)c1ccc(/C=C/c3ccccc3)cc1S2(=O)=O	3	4	1	-1	39*	32*
COc1cccc(-c2cc(C(F)(F)F)c3c(N)c(C#N)sc3n2)c1	·	·	·	-1	-1	·
CN(C)/C=C/C(=O)/C=C/c1ccc(Cl)cc1	6	7	6	-1	37*	4
